The species named for experiment [1] is Rattus norvegicus. The experiment can be described thus: Inhibition of [3H]-dopamine uptake into rat brain synaptosomes in vitro;Values ranges from :18-39. It is filed as functional. The method, boiled down: (§1)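 Male Sprague–Dawley rat (180–240 g) cortex (NE, 5-HT) or striatum (DA) crude P2 synaptosomes in 0.32 M sucrose. Preincubated 5 min at 25 °C with drug in Krebs–Ringer phosphate containing ascorbate, EDTA, nialamide; 0.1 μM final [3H]amine added for 5 min. Stopped by cold saline and GF/B filtration; nonspecific uptake at 4 °C. IC50 with 95% limits computed.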

Experiment [2] deals with T1, Adrenergic receptor alpha-2 (Rattus norvegicus, UniProt P22086+P19328+P22909).
T1 sequence (P22086 whole entry): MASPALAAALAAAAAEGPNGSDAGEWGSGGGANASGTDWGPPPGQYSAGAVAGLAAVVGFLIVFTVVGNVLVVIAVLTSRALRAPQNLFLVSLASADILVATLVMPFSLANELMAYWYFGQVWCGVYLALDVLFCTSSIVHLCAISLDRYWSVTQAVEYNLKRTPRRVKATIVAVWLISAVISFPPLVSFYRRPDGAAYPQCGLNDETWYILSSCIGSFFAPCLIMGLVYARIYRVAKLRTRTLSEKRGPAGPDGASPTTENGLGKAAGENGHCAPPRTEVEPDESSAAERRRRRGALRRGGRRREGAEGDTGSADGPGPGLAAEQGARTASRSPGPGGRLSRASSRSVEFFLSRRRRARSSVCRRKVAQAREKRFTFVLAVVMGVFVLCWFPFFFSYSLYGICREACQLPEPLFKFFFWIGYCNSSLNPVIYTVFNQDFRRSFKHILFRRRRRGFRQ
T1 sequence (P19328 whole entry): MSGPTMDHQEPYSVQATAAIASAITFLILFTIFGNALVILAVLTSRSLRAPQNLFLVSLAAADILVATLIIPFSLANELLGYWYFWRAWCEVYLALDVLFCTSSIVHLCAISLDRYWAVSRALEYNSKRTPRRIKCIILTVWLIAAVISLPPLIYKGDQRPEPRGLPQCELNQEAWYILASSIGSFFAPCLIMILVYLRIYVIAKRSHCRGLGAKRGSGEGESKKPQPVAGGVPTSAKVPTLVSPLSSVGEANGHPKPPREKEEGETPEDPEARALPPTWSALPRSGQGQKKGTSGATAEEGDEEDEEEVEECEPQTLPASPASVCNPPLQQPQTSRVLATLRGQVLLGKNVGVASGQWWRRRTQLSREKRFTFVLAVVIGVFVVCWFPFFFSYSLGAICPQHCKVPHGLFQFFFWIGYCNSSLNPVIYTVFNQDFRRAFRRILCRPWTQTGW
T1 sequence (P22909 whole entry): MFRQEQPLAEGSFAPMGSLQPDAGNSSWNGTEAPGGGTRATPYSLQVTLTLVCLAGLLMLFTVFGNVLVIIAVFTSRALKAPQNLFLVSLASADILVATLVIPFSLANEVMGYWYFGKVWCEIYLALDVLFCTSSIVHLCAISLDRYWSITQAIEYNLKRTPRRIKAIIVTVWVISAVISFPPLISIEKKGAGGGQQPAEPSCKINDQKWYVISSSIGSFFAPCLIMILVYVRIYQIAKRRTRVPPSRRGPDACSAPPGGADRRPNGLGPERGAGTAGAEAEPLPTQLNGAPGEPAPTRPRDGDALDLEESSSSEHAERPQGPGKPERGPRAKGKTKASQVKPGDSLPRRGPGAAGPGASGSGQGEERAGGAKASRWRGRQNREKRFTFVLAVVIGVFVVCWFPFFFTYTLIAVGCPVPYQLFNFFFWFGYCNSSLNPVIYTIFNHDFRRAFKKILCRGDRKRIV
The experiment can be described thus: In vitro antagonistic activity against alpha-2 adrenergic receptor in isolated electrically stimulated rat vas deferens (clonidine-induced decrease in twitch height). It is filed as functional, tissue-based.

The test system of experiment [3] is Mus musculus. Description: Effective dose required to antagonise clonidine-induced antinociception(ACA) in mouse by peroral administration at maximum response 100. It is filed as functional.
The species named for experiment [4] is Rattus norvegicus. The experiment can be described thus: Inhibition of [3H]5-HT uptake into rat brain synaptosomes in vitro Values ranges from: 0.3-0.5. It is filed as functional. The gist of the method:
as §1

Experiment [5] has as its system Mus musculus. The experiment can be described thus: Effective dose required for inhibition of tetrabenazine-induced ptosis in mouse by peroral administration; Values ranges from 12-25. Conditions: po.
For experiment [6], the species on record is Rattus norvegicus. Description: Inhibition of [3H]norepinephrine uptake into rat brain synaptosomes in vitro;Values ranges from :20-180. It is filed as functional. The method, boiled down:
as §1

The species named for experiment [7] is Rattus norvegicus. The experiment can be described thus: Inhibition of [3H]dopamine uptake into rat brain synaptosomes in vitro;Value ranges from:2.5-4.5. It is filed as functional. The gist of the method:
as §1

For experiment [8], the system named is Mus musculus. Description: Effective dose required to antagonise clonidine-induced antinociception(ACA) in mouse by peroral administration;Values ranges from: 15-86. Conditions: po. It is filed as functional.
For experiment [9], the species on record is Rattus norvegicus. Description: Inhibition of [3H]norepinephrine uptake into rat brain synaptosomes in vitro;Value ranges from:1.9-4.4. It is filed as functional. The method, boiled down:
as §1

Experiment [10] deals with Mus musculus. The experiment can be described thus: Effective dose required for inhibition of tetrabenazine-induced ptosis in mouse by peroral administration at maximum response 30. It is filed as functional.
For experiment [11], the species on record is Rattus norvegicus. The experiment can be described thus: Inhibition of [3H]5-HT uptake into rat brain synaptosomes in vitro;Value ranges from:0.2-0.8. It is filed as functional. The gist of the method:
as §1

For orientation: IC50 means the concentration that gives 50% inhibition. The pA2 is the negative logarithm of the molar antagonist concentration that doubles the agonist concentration needed for the same response. Higher therefore signals a more potent antagonist. As a reminder, the Inhibition is the relative decrease from the control value, in per cent. A high value points to strong suppression. Usually ED50 stands for the dose at which the effect has come halfway, by size or by number of responders. `CC1=C(CC2=NCCN2)CCc2ccccc21.Cl`: the 50% inhibitory concentration (IC50) was determined as 26 µM in the experiment filed under Rattus norvegicus [1], 0.4 µM in the experiment filed under Rattus norvegicus [4] and 60 µM in the experiment filed under Rattus norvegicus [6]. The pA2 in experiment [2] came to 7.19. For the same compound, the Inhibition with Mus musculus [3] is 50%. The same compound returned an ED50 with Mus musculus [5] of 18 mg/kg.

Regarding `C1=C(CC2=NCCN2)CCc2ccccc21.Cl` [NAPAMEZOLE HYDROCHLORIDE], the IC50 in the experiment listed under Rattus norvegicus [7] turned out to be 3.3 µM; in the experiment listed under Rattus norvegicus [9], 2.9 µM; in the experiment listed under Rattus norvegicus [11] it was 0.4 µM. This compound also gave a pA2 in experiment [2] of 7.76. In addition, in the experiment with Mus musculus [8], the ED50 was 36 mg/kg. In the experiment on Mus musculus [10], the Inhibition came out at 35%.

For the origin of these results see ChEMBL document CHEMBL1123816, “Synthesis and antidepressant properties of novel 2-substituted 4,5-dihydro-1H-imidazole derivatives” (J Med Chem, 1987).
